Efflux pump mplx = blocks antifungal efflux pumps in multiplex yeast assay; AID 485275; S. cerevisiae Candida pump triplex, Nile Red efflux; hit rate 0.44% among 330,000; inhibition, % at 10 µM;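 active means plate passing quality check with inhibition over a set limit, or well fluorescence over plate mean plus 4 SD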;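 further: Nile Red retained in pooled yeast measured as flow cytometry median fluorescence; 0% = buffer negative control and 100% = Enniatin B positive control; higher means more Nile Red kept so more efflux inhibition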
AI-2 QS mod = modulators of Vibrio harveyi AI-2 quorum sensing system | hit rate 0.4% among 300,000 | Vibrio harveyi JMH597 AI-2 luminescence/OD600 ratio, 9 h; active compounds read low; strain lacks LuxN and CqsS sensors; 0 = neutral-control median | activity change, % at 7.5 µM; in the data active means activity change below about -75%, passing the limit was not always enough; inconclusive means no clear call, values can overlap the other calls;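 further: luminescence divided by OD600 gain over 9 h not by final OD600 alone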
HDAC3 inhib = inhibitors of human histone deacetylase 3. recombinant HDAC3, fluorogenic peptide/trypsin coupled, fluorescence. inhibition, % at 8.3 µM. hit rate 0.15% among 320,000. AID 2718; in the data active means inhibition above about 26%, passing the limit was not always enough; inconclusive means no clear call, values can overlap the other calls
Target sequence (O15379 whole entry, looked up): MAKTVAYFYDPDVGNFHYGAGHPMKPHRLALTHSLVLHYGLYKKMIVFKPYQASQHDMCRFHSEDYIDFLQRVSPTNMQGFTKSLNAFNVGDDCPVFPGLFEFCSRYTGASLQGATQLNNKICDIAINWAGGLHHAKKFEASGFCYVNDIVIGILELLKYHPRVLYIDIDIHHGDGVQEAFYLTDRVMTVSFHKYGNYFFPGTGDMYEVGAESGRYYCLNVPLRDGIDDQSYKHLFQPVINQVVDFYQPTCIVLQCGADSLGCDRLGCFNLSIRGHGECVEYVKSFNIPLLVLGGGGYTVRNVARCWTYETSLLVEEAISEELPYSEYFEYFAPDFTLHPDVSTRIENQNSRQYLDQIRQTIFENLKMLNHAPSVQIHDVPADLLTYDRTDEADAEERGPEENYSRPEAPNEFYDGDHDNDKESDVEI
T cruzi inh = blocks replication of Trypanosoma cruzi. T. cruzi beta-gal in NIH3T3, luminescence, 90 h. inhibition, % (test concentration not listed). hit rate 1.4% among 300,000;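 active means mean inhibition across valid replicates above about 55%, limit read from the data; inconclusive means mean below that limit but half or more replicates reach it; inactive means mean below it, under half of replicates reach it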;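 further: signal also drops with host cell toxicity which is not excluded here; 0% = plate median of DMSO wells and 100% = zero luminescence signal; higher percent means less beta-gal luminescence so fewer parasites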
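Read-out: Parasite load inhibition, % | Test system: Mouse NIH/3T3 fibroblasts infected with β-gal-expressing T. cruzi Tulahuen C4 | Amount: 5,000 cells/well | Medium: DMEM, 2% fetal bovine serum | Signal: GalScreen β-gal luminescence, detergent lysis, 60 min | Timing: 3 h attach, ≥90 h co-culture | Also added: Tulahuen C4 trypomastigotes, 5000/well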
PolyA inhibitor = inhibitors of polyadenylation in S. cerevisiae; hit rate 0.02% among 300,000; activity score, % at 12 µM; S. cerevisiae SKY197-pL101 polyadenylation reporter, beta-gal luminescence; efflux-impaired pdr1/pdr3 knockout yeast; score 100 = 6 SD above DMSO;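 active means lowest replicate activity score at least 50, where 100 means six control SD above control mean; inconclusive means lowest score under 50 but half or more replicates reach 50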;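 further: yeast exposed to compound for 9 h at 30 °C; higher score means more reporter readthrough which indicates perturbed polyadenylation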
Active calls of the source: *; ? = inconclusive; · = no result given. Rows were chosen to be rich in hits. Some 2.2% of all compounds tested hit in one or more screens of this group.

SMILES	Efflux pump mplx	AI-2 QS mod	HDAC3 inhib	T cruzi inh	PolyA inhibitor
O=C(O)c1cccc(NC(=S)NC(NC(=O)c2cccc([N+](=O)[O-])c2)C(Cl)(Cl)Cl)c1 (stereo not drawn)	0	15	-5	37	17
O=C(N/N=C/c1ccc([N+](=O)[O-])s1)c1ccccc1	0	3	-1	48	-18
CC(=O)Nc1ccc(OS(=O)(=O)c2ccc(Cl)cc2)cc1	0	10	6	-1	-3
COc1ccc(CNC(=O)CSc2nc(-c3ccccc3)cc(-c3cccs3)c2C#N)cc1	0	13	-4	-5	1
Cc1cccc2sc(N(CCCN(C)C)C(=O)CCc3ccccc3)nc12	-3	20	·	62*	1
CCOCCCNC(=O)C(Cc1ccccc1)NS(=O)(=O)c1ccc2c(c1)c(=O)n(C)c(=O)n2C (stereo not drawn)	0	16	-6	-7	0
Cc1nn(C)c(C(=O)NNC(=O)NC2CCCCC2)c1Cl	·	46	·	-2	5
CC[n+]1c(C=C2C=C(C)OC(C)=C2)sc2ccccc21	·	24	·	73*	1
COC(=O)CC/C(O)=C1\C(=O)CC(C)(C)CC1=NCCc1nc2ccccc2[nH]1	0	19	2	-3	16
CCn1c2ccccc2c2cc(CN3CCN(Cc4cc(OC)ccc4O)CC3)ccc21	0	19	10	72*	4
CCC1C(c2ccccc2)N(C)C(c2ccccc2)CC1(O)c1ccccc1 (stereo not drawn)	0	99	18	60*	-3
COc1ccc(NC(=O)CCC2CCCCC2)cc1S(=O)(=O)N1CCCCC1	-1	18	5	-7	1
CN1[C@@H]2CCC[C@H]1CC(NC(=O)c1nn(C)c3ccccc13)C2 (stereo partly drawn)	0	·	3	·	·
CCN(CC)CCNC(=O)c1ccc(NC(=O)c2cn(-c3ccc(F)cc3)nc2-c2cccc(OC)c2)cc1	0	·	0	65*	13
Cc1noc(/C=C/c2cccnc2)c1[N+](=O)[O-]	0	-15	6	59*	-52
O=C1CC(C(=O)O)C2(CCCC2)O1 (stereo not drawn)	0	32	-2	-14	-8
Cc1ccccc1NC(=O)CSC(N)=O	0	26	-1	-17	-4
CCC(C)NC(=O)c1c(N)n(/N=C/c2ccccn2)c2nc3ccccc3nc12 (stereo not drawn)	0	14	9	62*	3
CCOC(=O)N1CCN(C(=O)COC(=O)c2cc(C)ccc2C)CC1	0	·	-5	·	·
COc1ccc(NC2CCCN(C(=O)CCc3ccncc3)C2)cc1OC (stereo not drawn)	0	6	4	1	18
Cc1cc(C)n(Cc2ccc(NC(=O)c3ccc(COc4ccccc4Br)cc3)cc2)n1	0	32	14	60*	5
C/C(Cn1cnc([N+](=O)[O-])n1)=N/NC(=O)COc1c(Cl)cc(Cl)cc1Cl	0	21	3	62*	-1
CCN1CCN(CCCOc2ccc(Cl)cc2Br)CC1	0	1	4	57*	15
CS(=O)(=O)NCCSCc1c(F)cccc1Cl	0	22	-3	-4	5
Cc1ccccc1C1c2[nH]c3ccccc3c2CCN1Cc1cccn1-c1ncccn1 (stereo not drawn)	0	15	-6	55*	4
SMILES	Efflux pump mplx	AI-2 QS mod	HDAC3 inhib	T cruzi inh	PolyA inhibitor
Cc1cc(C)cc(NC(=O)[C@@H](NC(=O)c2ccco2)C(C)C)c1	0	29	3	2	8
O=C(NCCOc1ccccc1)c1cc(C(=O)NCCOc2ccccc2)cc([N+](=O)[O-])c1	0	-97*	1	68*	5
CC(C)c1ccc(C(=O)NCCCN(C)C)cc1	0	-4	1	60*	15
CCc1cc(=O)oc2cc(C)cc(OC(C)C(=O)NCCN3CCOCC3)c12 (stereo not drawn)	0	5	-25	2	-3
Cc1ccc(Cl)cc1NC(=O)NCc1cccnc1	0	29	-2	-1	-12
CCCC(=O)Nc1ccc(C(=O)n2nnc3ccccc32)cc1	0	14	75*	2	6
O=C(N/N=C/c1cc(Br)ccc1O)C(=O)Nc1ccccc1OC(F)(F)C(F)F	0	18	1	57*	1
COc1ccccc1N1CCN(C/C=C/c2ccc(N(C)C)cc2)CC1	0	10	1	55*	7
C=CCc1c(O)nc(SCC(=O)c2ccccc2)[nH]c1=O	0	19	37*	0	1
CCc1ccc(Nc2n[n+](-c3ccccc3)c(-c3ccc(N(CC)CC)cc3)s2)cc1	2	2	10	58*	20
COc1ccc(C(=O)NNC(=O)CCn2nnc(-c3ccc(C)cc3)n2)cc1OC	0	9	-1	-1	-5
Cc1ccsc1/C=C(\C(=O)c1ccc(OC(C)C)cc1)c1nc2ccccc2o1	0	24	-8	68*	-4
c1ccc(CCNc2nc(-c3ccccn3)nc3ccccc23)cc1	0	7	5	76*	-4
Nc1nc(-c2ccccn2)nc(N)c1Cc1ccc(Cl)cc1Cl	1	62	1	73*	-24
NS(=O)(=O)c1cccc(NC(=O)COC(=O)c2cc(Cl)ccc2[N+](=O)[O-])c1	0	-79*	2	-15	16
CCN1/C(=C/c2sc(-c3ccccc3C)c[n+]2C)Sc2ccccc21	·	23	·	66*	-17
COc1ccc(OC)c2c1C(=O)c1ccccc1C2=O	0	20	2	3	12
CN(C)c1ccc(Nc2ccc([N+](=O)[O-])cn2)cc1	0	21	4	22	-20
CCN1CCN(CCOc2cccc(Cl)c2Cl)CC1	0	20	5	78*	0
O=C(NCc1cccnc1)c1ccc(-c2ccccc2[N+](=O)[O-])o1	0	21	2	2	2
CC(C)c1onc(C(=O)N2CCN(C(c3ccccc3)c3ccccc3)CC2)c1[N+](=O)[O-]	0	16	-2	57*	-8
COc1ccc(C(C(=O)NC2CCCC2)N(C(=O)c2ccco2)c2cc3c(cc2C(C)=O)OCO3)cc1 (stereo not drawn)	0	22	-5	9	-18
Cc1ccc(OCCC(=O)OCC(=O)N2CC(=O)Nc3ccccc32)cc1	0	·	0	·	·
Cc1nc(N2CCC(C)CC2)c2c(C)c(C(=O)Nc3ccc(C(F)(F)F)cc3)sc2n1	0	10	-16	61*	5
O=C(CSc1ncnc2scc(-c3ccc(F)cc3)c12)c1ccc2c(c1)OCCO2	0	15	81*	17	-12
CCCCCCSc1ccc([C@@H]2[C@@H]3C(=O)N(C)C(=O)[C@@H]3[C@]3(C(=O)OC)CCCCN23)cc1OC	0	7	36*	11	?
O=C(Nc1ccc(Cl)cc1)c1cccs1	0	19	9	-8	-1
N/C(=N\OC(=O)c1cnn(-c2ccccc2)c1C(F)(F)F)c1ccc(C(F)(F)F)cc1	0	12	0	-12	6
Cc1cccc(CN2CCCC(C(=O)N3CCCCC3)C2)c1 (stereo not drawn)	0	17	2	25	17

Screens (PubChem)
